Assay results as given in ChEMBL document CHEMBL4028902, “Azetidine and Piperidine Carbamates as Efficient, Covalent Inhibitors of Monoacylglycerol Lipase” (J Med Chem, 2017).
Calls of active or inactive are those of the source. The calls are words filed in the database; no cut-off is given here.

What was measured:
[1] = biological target: T1, Fatty-acid amide hydrolase 1 (Homo sapiens, UniProt O00519); assay: Inhibition of human recombinant FAAH using arachidonoyl-AMC as substrate preincubated for 30 mins followed by substrate addition measured after 60 mins by fluorescence assay
T1 sequence (O00519 whole entry): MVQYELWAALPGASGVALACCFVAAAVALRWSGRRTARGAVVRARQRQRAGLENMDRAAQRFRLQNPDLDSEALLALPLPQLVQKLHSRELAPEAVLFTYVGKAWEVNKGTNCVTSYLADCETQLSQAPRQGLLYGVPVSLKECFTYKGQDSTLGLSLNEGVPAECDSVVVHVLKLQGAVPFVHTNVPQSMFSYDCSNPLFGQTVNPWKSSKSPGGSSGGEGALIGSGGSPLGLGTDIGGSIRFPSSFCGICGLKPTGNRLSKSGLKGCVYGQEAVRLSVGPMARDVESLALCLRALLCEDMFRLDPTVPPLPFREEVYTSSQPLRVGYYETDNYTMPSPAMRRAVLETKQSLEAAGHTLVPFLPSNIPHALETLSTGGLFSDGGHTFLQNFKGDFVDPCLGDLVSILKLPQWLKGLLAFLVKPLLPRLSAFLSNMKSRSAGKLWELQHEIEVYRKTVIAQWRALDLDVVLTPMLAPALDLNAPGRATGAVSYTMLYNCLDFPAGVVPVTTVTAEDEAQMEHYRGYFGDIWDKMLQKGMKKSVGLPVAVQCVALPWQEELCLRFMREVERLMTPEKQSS
Procedure, shortened: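 Human recombinant FAAH (0.0125 unit final) in 50 mM Tris pH 9.0, 1 mM EDTA, preincubated 30 min at room temperature with compound (final 30 μM–0.3 nM). Arachidonoyl-AMC added (5 μM final), reaction run 60 min, fluorescence Ex/Em 355/460. Percent inhibition versus no-compound and full-inhibition controls.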

Liver carboxylesterase 1 = biological target: T2, Liver carboxylesterase 1 (Homo sapiens, UniProt P23141); assay: Inhibition of human CES1 at 1 to 10 uM relative to control
T2 sequence (P23141 whole entry): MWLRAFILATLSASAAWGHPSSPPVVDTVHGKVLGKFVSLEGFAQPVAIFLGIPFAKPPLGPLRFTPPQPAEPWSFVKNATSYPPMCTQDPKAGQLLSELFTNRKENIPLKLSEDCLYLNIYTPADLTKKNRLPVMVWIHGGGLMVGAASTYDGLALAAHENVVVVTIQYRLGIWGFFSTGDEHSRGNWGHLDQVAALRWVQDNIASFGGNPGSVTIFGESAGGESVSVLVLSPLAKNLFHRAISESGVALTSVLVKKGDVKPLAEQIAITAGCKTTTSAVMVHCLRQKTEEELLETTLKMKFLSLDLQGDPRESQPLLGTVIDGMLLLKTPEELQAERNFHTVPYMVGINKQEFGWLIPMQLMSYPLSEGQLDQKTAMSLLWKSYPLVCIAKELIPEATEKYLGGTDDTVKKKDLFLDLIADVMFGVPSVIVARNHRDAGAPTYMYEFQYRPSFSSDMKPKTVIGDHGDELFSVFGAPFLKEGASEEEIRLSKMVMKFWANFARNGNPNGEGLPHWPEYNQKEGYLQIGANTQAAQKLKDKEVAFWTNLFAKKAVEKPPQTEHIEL

[2] = biological target: T3, Platelet-activating factor acetylhydrolase (Homo sapiens) (UniProt Q13093); assay: Inhibition of human PLA2G7 at 1 to 10 uM relative to control
T3 sequence (whole entry): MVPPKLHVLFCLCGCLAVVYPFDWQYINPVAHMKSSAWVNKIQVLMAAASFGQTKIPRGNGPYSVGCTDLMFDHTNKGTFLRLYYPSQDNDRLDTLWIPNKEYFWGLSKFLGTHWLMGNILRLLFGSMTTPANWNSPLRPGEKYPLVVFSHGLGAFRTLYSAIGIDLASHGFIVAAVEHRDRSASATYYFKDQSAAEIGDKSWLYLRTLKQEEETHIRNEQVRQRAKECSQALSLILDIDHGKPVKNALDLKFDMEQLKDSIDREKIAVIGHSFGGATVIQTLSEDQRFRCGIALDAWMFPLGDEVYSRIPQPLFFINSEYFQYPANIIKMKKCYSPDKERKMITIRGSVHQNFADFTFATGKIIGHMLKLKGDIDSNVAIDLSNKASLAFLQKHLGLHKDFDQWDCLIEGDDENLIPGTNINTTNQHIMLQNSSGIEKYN

[3] = Tmax in C57Bl6 mouse at 10 mg/kg, sc; format: ADME, organism-based; conditions: in vivo
Procedure, shortened: (§1)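 Subcutaneous dosing of C57Bl6 mice in DMSO/Cremophor/saline (5:5:90). Plasma (NaF/K2EDTA tubes) and cerebellum collected at 0.5–24 h, 3 mice per time point. Cerebellum diluted 1:4 (w/v) with water and homogenized; samples deproteinated with methanol/acetonitrile plus internal standard, then HPLC-MS/MS. LLOQ 1.0 ng/mL plasma, 0.5 ng/mL brain homogenate. PK parameters by noncompartmental analysis.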

Mus musculus [4] = assay: Time required for unbound brain concentration to reach above in vitro IC50 for recombinant human MAGL in C57Bl6 mouse at 10 mg/kg, sc; procedure, shortened: as §1
Brain = assay: Ratio of unbound drug level in C57Bl6 mouse brain at 10 mg/kg, sc to 1 mg/kg, sc; format: ADME, organism-based; conditions: in vivo; procedure, shortened: as §1
[5] = biological target: T4, Monoglyceride lipase (Homo sapiens) (UniProt Q99685); assay: Inhibition of MAGL in human brain vascular pericytes; format: cell-based
T4 sequence (whole entry): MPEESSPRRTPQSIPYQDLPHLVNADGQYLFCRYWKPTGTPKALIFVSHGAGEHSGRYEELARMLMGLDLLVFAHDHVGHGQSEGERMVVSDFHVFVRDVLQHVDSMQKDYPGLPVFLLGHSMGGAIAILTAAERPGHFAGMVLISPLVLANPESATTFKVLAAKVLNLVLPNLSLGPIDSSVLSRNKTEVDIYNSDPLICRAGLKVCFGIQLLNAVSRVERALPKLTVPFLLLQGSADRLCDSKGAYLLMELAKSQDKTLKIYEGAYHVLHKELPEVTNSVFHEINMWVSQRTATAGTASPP
Procedure, shortened: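 Human brain vascular pericytes grown in DMEM/F12 with 5% heat-inactivated FBS and pericyte growth supplement, then given alkyne-tagged probe (1000× DMSO stock) in medium for 1 h at 37 °C. Pellets lysed in PBS/0.25% SDS, proteome normalized to 1.0 mg/mL, Cu-catalyzed click with TAMRA azide, SDS-PAGE in-gel fluorescence. Two MAGL bands averaged; two biological replicates fitted to a dose–response curve.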

[6] = biological target: T5, CES1 (liver carboxylesterase 1) (Homo sapiens, UniProt P23141); assay: Inhibition of human CES1 at 10 uM relative to control
T5 sequence (P23141 whole entry): T2 sequence (P23141 whole entry)

Mus musculus [7] = assay: In vivo inhibition of MAGL in C57Bl6 mouse assessed as increase in 2-AG levels in brain at 1 mg/kg, sc measured at 2 hrs by LC-MS/MS method; format: functional, organism-based
Procedure, shortened: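 C57Bl6 mice, 7 weeks old, 4 per cage, food and water ad libitum, dosed subcutaneously in DMSO/Cremophor/saline (5:5:90, v/v/v). Brains taken after isoflurane, cardiac puncture and cervical dislocation at 0.5, 1, 2, 4, 8, 12 and 24 h (3 mice per time point); vehicle group at 1 h. Frozen in liquid nitrogen, homogenized in 3 volumes PMSF/NH4OAc buffer pH 2.0, d5-2-AG internal standard, ACN extraction, LC-MS/MS (positive ESI, SRM).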

Row | IC50 [1] [nM] | inhibition (INH) (Liver carboxylesterase 1) [%] | inhibition [2] [%] | Tmax [3] [min] | Ratio (Brain) | inhibition [5] | inhibition at 10 µM [6] [%] | SMILES | Time (Mus musculus [4]) [h] | inhibition (Mus musculus [7])
1 | 260 | > 70 | > 70 | 30 | 100 | Active | – | O=C(OC(C(F)(F)F)C(F)(F)F)N1CC(c2ccn(-c3ccccc3)n2)C1 | 8 | –
2 | – | – | – | – | – | – | > 70 | O=C(OC(C(F)(F)F)C(F)(F)F)N1CCC(c2ccn(-c3ccccc3)n2)CC1 | – | Active
